Tests used:
[1] = test system: Plasmodium falciparum; test: Antiplasmodial activity against chloroquine-resistant Plasmodium falciparum K1 infected in human A+ erythrocytes assessed as inhibition of parasite growth after 48 hrs by LDH assay; assay type: functional, organism-based; conditions: K1, 48 h
Procedure, shortened: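 Ring-stage cultures in human A+ erythrocytes (RPMI 1640, A+ serum, D-glucose), 2.5% haematocrit, 1% parasitaemia; twofold serial dilutions in duplicate, DMSO ≤0.5% final. 48 h at 37 °C under 93% N2/3% O2/4% CO2. Growth read as lactate dehydrogenase activity (APAD, lactate, diaphorase, NBT; 550 nm); % inhibition vs controls; IC50 by linear regression; mean of triplicate experiments.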

[2] = Selectivity index, ratio of IC50 for rat L6 cells to IC50 for chloroquine-resistant Plasmodium falciparum K1; assay type: toxicity, cell-based; conditions: read-out: Ratio IC50
Procedure, shortened: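 IC50 ratio, L6 over P. falciparum K1. L6 cells seeded at 1×10^4 mL⁻¹ with compound, 6 days at 37 °C, resazurin added, fluorescence after 8 h. Parasites in A+ erythrocytes (2.5% haematocrit, 1% parasitaemia) with twofold dilutions, 48 h at 37 °C in low-oxygen gas; growth read by LDH activity at 550 nm.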

[3] = test system: Trypanosoma brucei; test: Trypanocidal activity against bloodstream form of Trypanosoma brucei 221 assessed as inhibition of parasite growth at pH 7.4 after 48 hrs by Spectramax plate reader analysis; assay type: functional, organism-based; conditions: Trypanosoma brucei, 221, 48 h
Procedure, shortened: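 Bloodstream-form T. brucei strain 221 grown at 37 °C in modified Iscove's medium; log-phase cells diluted to 0.25 × 10^5 mL⁻¹, exposed to a range of compound concentrations in triplicate at 37 °C. Resazurin added after 48 h, read after a further 16 h. IC50 and IC90 = concentrations inhibiting growth 50% and 90%; mean of triplicate experiments ± SEM.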

[4] = Selectivity index, ratio of IC50 for rat L6 cells to IC50 for bloodstream form of Trypanosoma brucei 221; assay type: toxicity, cell-based; conditions: read-out: Ratio IC50
Procedure, shortened: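 IC50 ratio, L6 over T. brucei. L6 cells seeded at 1×10^4 mL⁻¹ with compound, 6 days at 37 °C, then resazurin, 8 h more, fluorescence read. Log-phase bloodstream T. brucei 221 in modified Iscove's medium at 0.25 × 105 mL⁻¹, compound range in triplicate, 37 °C; resazurin at 48 h, read after 16 h more.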

[5] = test system: L6; test: Cytotoxicity against rat L6 cells assessed as inhibition of cell growth after 6 days by Spectramax fluorescence plate reader analysis; assay type: cell-based; conditions: L6, 144 h
Procedure, shortened: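 L6 rat skeletal myoblasts seeded at 1×10^4 mL⁻¹ in growth medium containing a range of compound concentrations, incubated 6 days at 37 °C; resazurin added, fluorescence read after a further 8 h. IC50 = concentration inhibiting growth by 50%; mean of triplicate experiments ± SEM.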

[6] = Permeability by PAMPA-BBB assay; assay type: ADME; conditions: read-out: Peff
Procedure, shortened: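 Parallel artificial membrane permeation through porcine brain lipid extract, using PBS:EtOH 70:30; effective permeability Pe reported as mean ± SD of three independent experiments.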

[7] = target: Acetylcholinesterase (Homo sapiens, UniProt P22303); test: Inhibition of human recombinant AChE using acetylthiocholine iodide as substrate preincubated with enzyme for 20 mins prior to substrate addition by Ellman's method
Procedure, shortened: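 Ellman assay in 0.1 M phosphate buffer pH 8.0 with hAChE 0.02 u/mL and 333 µM DTNB. At least 10 inhibitor concentrations, in duplicate, preincubated 20 min at 37 °C. Then 450 µM acetylthiocholine iodide, 5 min at 37 °C; absorbance at 414 nm against an uninhibited sample. IC50 by non-linear regression; mean ± S.E.M. of at least 4 experiments.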

[8] = Inhibition of beta-haematin formation by microplate reader analysis relative to hemin; assay type: physicochemical
Procedure, shortened: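 Haemin chloride (8 mM stock in DMSO) mixed with serial compound dilutions (0.5-32 mM) in 25% DMSO; formation initiated with 8 M acetate buffer pH 5.0, 18 h at 37 °C. Pellets washed with DMSO, β-haematin dissolved in 0.1 M NaOH, OD 400 nm read versus drug-free controls; BHIA50 expressed as compound equivalents relative to haemin, by linear regression.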

Sequence of Acetylcholinesterase (P22303 whole entry): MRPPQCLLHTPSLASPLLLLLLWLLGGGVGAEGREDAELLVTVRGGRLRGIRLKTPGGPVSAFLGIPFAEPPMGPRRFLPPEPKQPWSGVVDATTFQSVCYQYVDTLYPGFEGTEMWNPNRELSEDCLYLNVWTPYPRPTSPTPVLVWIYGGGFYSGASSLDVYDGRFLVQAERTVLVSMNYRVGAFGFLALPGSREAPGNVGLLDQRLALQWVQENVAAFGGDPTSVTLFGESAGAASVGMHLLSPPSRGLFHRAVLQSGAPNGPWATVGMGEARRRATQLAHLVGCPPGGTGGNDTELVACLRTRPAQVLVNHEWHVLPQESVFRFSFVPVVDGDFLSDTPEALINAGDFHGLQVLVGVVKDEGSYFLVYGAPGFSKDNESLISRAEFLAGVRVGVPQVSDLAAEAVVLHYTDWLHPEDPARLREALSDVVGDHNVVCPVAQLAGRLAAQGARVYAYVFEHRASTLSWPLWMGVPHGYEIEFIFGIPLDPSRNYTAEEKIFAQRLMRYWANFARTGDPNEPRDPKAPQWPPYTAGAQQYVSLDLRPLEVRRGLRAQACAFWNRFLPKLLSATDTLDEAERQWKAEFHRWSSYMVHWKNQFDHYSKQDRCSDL

Structure (SMILES): CC1=C[C@@H]2Cc3nc4cc(Cl)ccc4c(NCCCCCCCNc4c5c(nc6ccccc46)CCCC5)c3[C@H](C1)C2
- IC50 [1]: 460 nM
- selectivity ratio [2]: < 2.2
- IC50 [3]: 290 nM
- IC90 [3]: 490 nM
- selectivity ratio [4]: < 3.4
- IC50 [5]: < 1000 nM

Structure (SMILES): CC1=CC2Cc3nc4cc(Cl)ccc4c(NCCCCCCCCCNc4c5c(nc6cc(Cl)ccc46)CCCC5)c3C(C1)C2 (centres undefined)
- IC50 [1]: > 6820 nM
- selectivity ratio [2]: < 5.9
- IC50 [3]: 240 nM
- IC90 [3]: 520 nM
- selectivity ratio [4]: 167
- IC50 [5]: 40000 nM

Structure (SMILES): COc1cc2c(cc1OC)C(=O)C(CC1CCN(CCCNc3c4c(nc5ccccc35)CCCC4)CC1)C2 (centres undefined)
- IC50 [3]: 280 nM
- IC90 [3]: 620 nM
- selectivity ratio [4]: < 3.6
- IC50 [5]: < 1000 nM

Structure (SMILES): CC1=CC2Cc3nc4cc(Cl)ccc4c(NCCCCCCCNc4c5c(nc6ccccc46)CCCC5)c3C(C1)C2 (centres undefined)
- IC50 [1]: 470 nM
- selectivity ratio [2]: < 2.1
- IC50 [3]: 240 nM
- IC90 [3]: 430 nM
- selectivity ratio [4]: < 4.2
- IC50 [5]: < 1000 nM

Structure (SMILES): CC1=CC2Cc3nc4cc(Cl)ccc4c(NCCCCCCCCCCNc4c5c(nc6ccccc46)CCCC5)c3C(C1)C2 (centres undefined)
- IC50 [3]: 140 nM
- IC90 [3]: 480 nM
- selectivity ratio [4]: 12
- IC50 [5]: 1670 nM

Structure (SMILES): CC1=CC2Cc3nc4ccccc4c(NCCCCCCCCCCCCNc4c5c(nc6cc(Cl)ccc46)CCCC5)c3C(C1)C2 (centres undefined)
- IC50 [1]: > 6900 nM
- selectivity ratio [2]: < 0.4
- IC50 [3]: 550 nM
- IC90 [3]: 750 nM
- selectivity ratio [4]: 5
- Papp [6]: 11 ×10⁻⁶ cm/s
- IC50 [5]: 2740 nM
- IC50 [7]: 3.66 nM

Structure (SMILES): CC1=CC2Cc3nc4cc(Cl)ccc4c(NCCCCCCNc4c5c(nc6cc(Cl)ccc46)CCCC5)c3C(C1)C2 (centres undefined)
- IC50 [1]: 4400 nM
- selectivity ratio [2]: 0.25
- IC50 [3]: 560 nM
- IC90 [3]: 790 nM
- selectivity ratio [4]: 2
- IC50 [5]: 1100 nM

Structure (SMILES): CN(C)[C@@H]1C(O)=C(C(N)=O)C(=O)[C@@]2(O)C(O)=C3C(=O)c4c(O)cccc4[C@@](C)(O)[C@H]3C[C@@H]12 [TETRACYCLINE]
- IC50 [8]: > 4 equiv

Structure (SMILES): CCC1=CC2Cc3nc4cc(Cl)ccc4c(NCCN4CCC(CC5Cc6cc(OC)c(OC)cc6C5)CC4)c3C(C1)C2 (centres undefined)
- IC50 [1]: > 7140 nM
- selectivity ratio [2]: < 0.5
- IC50 [3]: 290 nM
- IC90 [3]: 700 nM
- selectivity ratio [4]: 12
- IC50 [5]: 3550 nM

Structure (SMILES): CC1=CC2Cc3nc4cc(Cl)ccc4c(NCCCN(C)CCCNc4c5c(nc6cc(Cl)ccc46)CCCC5)c3C(C1)C2 (centres undefined)
- IC50 [1]: 520 nM
- selectivity ratio [2]: < 1.9
- IC50 [3]: 280 nM
- IC90 [3]: 400 nM
- selectivity ratio [4]: < 3.6
- IC50 [5]: < 1000 nM

Structure (SMILES): CC1=CC2Cc3nc4ccccc4c(NCCCCCCCCCCNc4c5c(nc6ccccc46)CCCC5)c3C(C1)C2 (centres undefined)
- IC50 [1]: 3500 nM
- selectivity ratio [2]: < 0.29
- IC50 [3]: 240 nM
- IC90 [3]: 310 nM
- selectivity ratio [4]: < 4.2
- Papp [6]: 6.3 ×10⁻⁶ cm/s
- IC50 [5]: < 1000 nM
- IC50 [7]: 6.46 nM

Structure (SMILES): CC1=CC2Cc3nc4cc(Cl)ccc4c(NCCCCCCNc4c5c(nc6ccccc46)CCCC5)c3C(C1)C2 (centres undefined)
- IC50 [1]: 2990 nM
- selectivity ratio [2]: 0.39
- IC50 [3]: 470 nM
- IC90 [3]: 660 nM
- selectivity ratio [4]: 2.5
- IC50 [5]: 1170 nM

Structure (SMILES): CC1=CC2Cc3nc4cc(Cl)ccc4c(NCCCCCCCCNc4c5c(nc6cc(Cl)ccc46)CCCC5)c3C(C1)C2 (centres undefined)
- IC50 [1]: > 7140 nM
- selectivity ratio [2]: < 0.14
- IC50 [3]: 170 nM
- IC90 [3]: 460 nM
- selectivity ratio [4]: 5.7
- IC50 [5]: 970 nM

Structure (SMILES): COc1cc2c(cc1OC)C(=O)C(CC1CCN(CCNc3c4c(nc5ccccc35)CCCC4)CC1)C2 (centres undefined)
- IC50 [1]: > 8150 nM
- selectivity ratio [2]: < 0.37
- IC50 [3]: 410 nM
- IC90 [3]: 880 nM
- selectivity ratio [4]: < 7.3
- IC50 [5]: < 3000 nM
